{
  "source": "ChEMBL document CHEMBL1134532",
  "about": "“Reversible carnitine palmitoyltransferase inhibitors with broad chemical diversity as potential antidiabetic agents” (J Med Chem, 2001)",
  "key": {"[1]": {"molecular_target": "T1, Carnitine O-palmitoyltransferase 1, liver isoform (Rattus norvegicus, UniProt P32198)", "T1 sequence (P32198 whole entry)": "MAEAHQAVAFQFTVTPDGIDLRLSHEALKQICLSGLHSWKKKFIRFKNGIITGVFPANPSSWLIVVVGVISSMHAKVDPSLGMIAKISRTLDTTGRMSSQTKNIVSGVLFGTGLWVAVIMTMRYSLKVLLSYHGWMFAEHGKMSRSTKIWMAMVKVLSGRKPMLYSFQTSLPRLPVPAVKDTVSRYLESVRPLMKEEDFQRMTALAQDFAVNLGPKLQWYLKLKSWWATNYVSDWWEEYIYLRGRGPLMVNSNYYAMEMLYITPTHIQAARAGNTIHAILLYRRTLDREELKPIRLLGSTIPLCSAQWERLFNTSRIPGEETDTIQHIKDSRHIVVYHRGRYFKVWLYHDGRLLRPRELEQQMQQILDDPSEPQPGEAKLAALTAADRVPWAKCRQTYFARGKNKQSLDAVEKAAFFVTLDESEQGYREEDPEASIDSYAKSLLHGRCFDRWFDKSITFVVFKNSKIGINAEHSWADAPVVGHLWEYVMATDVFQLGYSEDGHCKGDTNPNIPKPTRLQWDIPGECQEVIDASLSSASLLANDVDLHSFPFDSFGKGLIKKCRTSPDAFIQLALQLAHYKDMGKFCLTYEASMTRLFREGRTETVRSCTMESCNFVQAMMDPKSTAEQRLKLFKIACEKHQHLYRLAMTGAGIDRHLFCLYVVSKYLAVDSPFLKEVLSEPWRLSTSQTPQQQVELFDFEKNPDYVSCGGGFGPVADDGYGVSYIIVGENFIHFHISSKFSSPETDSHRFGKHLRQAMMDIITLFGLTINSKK", "experiment": "Inhibition of rat liver mitochondrial carnitine palmitoyltransferase 1 using [14C]palmitoyl-CoA radioligand", "how_it_was_run": "(§1)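 Performed on intact rat mitochondria: liver for L-CPT I, heart for M-CPT I. IC50 in µM calculated from the inhibition curve. Values are means of two determinations in triplicate, with variation between experiments under 8%.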"}, "[2]": {"molecular_target": "T2, Carnitine O-palmitoyltransferase 1, muscle isoform (Rattus norvegicus, UniProt Q63704)", "T2 sequence (Q63704 whole entry)": "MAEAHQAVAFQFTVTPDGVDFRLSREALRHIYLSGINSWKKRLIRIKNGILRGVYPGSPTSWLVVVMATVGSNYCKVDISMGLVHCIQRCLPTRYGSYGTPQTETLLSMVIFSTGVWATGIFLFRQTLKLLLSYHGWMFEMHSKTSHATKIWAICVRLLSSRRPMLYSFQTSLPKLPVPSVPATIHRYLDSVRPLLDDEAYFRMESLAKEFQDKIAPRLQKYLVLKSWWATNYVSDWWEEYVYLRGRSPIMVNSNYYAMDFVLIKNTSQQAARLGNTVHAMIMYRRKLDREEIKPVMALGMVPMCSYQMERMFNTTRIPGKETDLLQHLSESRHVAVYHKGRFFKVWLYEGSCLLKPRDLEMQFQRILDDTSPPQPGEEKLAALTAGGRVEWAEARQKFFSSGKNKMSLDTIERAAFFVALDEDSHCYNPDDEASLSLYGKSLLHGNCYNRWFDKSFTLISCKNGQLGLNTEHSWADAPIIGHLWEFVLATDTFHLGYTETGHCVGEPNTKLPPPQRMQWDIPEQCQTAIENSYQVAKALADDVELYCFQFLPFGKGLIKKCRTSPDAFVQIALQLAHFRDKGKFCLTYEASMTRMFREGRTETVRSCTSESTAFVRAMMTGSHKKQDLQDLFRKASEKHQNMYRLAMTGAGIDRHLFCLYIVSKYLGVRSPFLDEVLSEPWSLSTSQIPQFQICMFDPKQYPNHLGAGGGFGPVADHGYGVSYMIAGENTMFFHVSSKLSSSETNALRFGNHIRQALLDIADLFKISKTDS", "experiment": "Inhibitory activity against rat heart mitochondrial carnitine palmitoyltransferase 1b using [14C]palmitoyl-CoA as radioligand", "how_it_was_run": "as §1"}},
  "data": [
    {"compound": "CCCCCCCCCOC(=O)OC(CC(=O)O)C[N+](C)(C)C", "note": "(centres undefined)", "values": [
      {"measurement": "IC50", "setting": "[1]", "value": "> 300", "unit": "µM"}
    ]},
    {"compound": "CCCCCCCCCCCCCCOC(CC(=O)[O-])C[N+](C)(C)C", "note": "(centres undefined)", "values": [
      {"measurement": "IC50", "setting": "[1]", "value": 47, "unit": "µM"}
    ]},
    {"compound": "CCCCCCCCCCS(=O)(=O)NC(CC(=O)[O-])C[N+](C)(C)C", "note": "(centres undefined)", "values": [
      {"measurement": "IC50", "setting": "[2]", "value": 2.3, "unit": "µM"},
      {"measurement": "IC50", "setting": "[1]", "value": 1.6, "unit": "µM"}
    ]},
    {"compound": "CCCCCCCCCCCNS(=O)(=O)N[C@@H](CC(=O)[O-])C[N+](C)(C)C", "values": [
      {"measurement": "IC50", "setting": "[2]", "value": "> 10", "unit": "µM"},
      {"measurement": "IC50", "setting": "[1]", "value": 6, "unit": "µM"}
    ]},
    {"compound": "CCCCCCCCCCCCCCOC(Cc1nn[n-]n1)C[N+](C)(C)C", "note": "(centres undefined)", "values": [
      {"measurement": "IC50", "setting": "[1]", "value": "> 300", "unit": "µM"}
    ]},
    {"compound": "CCCCCCCCCCCCS(=O)(=O)N[C@H](CC(=O)[O-])C[N+](C)(C)C", "values": [
      {"measurement": "IC50", "setting": "[2]", "value": 3.4, "unit": "µM"},
      {"measurement": "IC50", "setting": "[1]", "value": 0.7, "unit": "µM"}
    ]},
    {"compound": "CCCCCCCCCCCCCCNC(CC(=O)[O-])C[N+](C)(C)C", "note": "(centres undefined)", "values": [
      {"measurement": "IC50", "setting": "[1]", "value": 230, "unit": "µM"}
    ]},
    {"compound": "CCCCCCCCCCCCCCOC(=O)OC(C[N+]12CCC(CC1)CC2)CP(=O)([O-])O", "note": "(centres undefined)", "values": [
      {"measurement": "IC50", "setting": "[1]", "value": "> 300", "unit": "µM"}
    ]},
    {"compound": "CCCCCCCCCNC(=O)NC(CC(=O)[O-])C[N+](C)(C)C", "note": "(centres undefined)", "values": [
      {"measurement": "IC50", "setting": "[2]", "value": 83.2, "unit": "µM"},
      {"measurement": "IC50", "setting": "[1]", "value": 19.5, "unit": "µM"}
    ]},
    {"compound": "CCCCCCCCOC(=O)NC(CC(=O)[O-])C[N+](C)(C)C", "note": "(centres undefined)", "values": [
      {"measurement": "IC50", "setting": "[2]", "value": 211, "unit": "µM"},
      {"measurement": "IC50", "setting": "[1]", "value": 22.3, "unit": "µM"}
    ]},
    {"compound": "CCCCCCCCNC(CC(=O)[O-])C[N+](C)(C)C", "note": "(centres undefined)", "values": [
      {"measurement": "IC50", "setting": "[1]", "value": "> 300", "unit": "µM"}
    ]},
    {"compound": "CCCCCCCCCCCCS(=O)(=O)N[C@@H](CC(=O)[O-])C[N+](C)(C)C", "values": [
      {"measurement": "IC50", "setting": "[2]", "value": "> 10", "unit": "µM"},
      {"measurement": "IC50", "setting": "[1]", "value": 6, "unit": "µM"}
    ]},
    {"compound": "CCCCCCCCCCCCCCOC(=O)OC(CC(=O)[O-])C[N+]12CCC(CC1)CC2", "note": "(centres undefined)", "values": [
      {"measurement": "IC50", "setting": "[1]", "value": "> 300", "unit": "µM"}
    ]},
    {"compound": "CCCCCCCCCNC(=O)OC(CC(=O)[O-])C[N+](C)(C)C", "note": "(centres undefined)", "values": [
      {"measurement": "IC50", "setting": "[1]", "value": "> 300", "unit": "µM"}
    ]},
    {"compound": "CCCCCCCCCNC(=O)OC(C[n+]1ccccc1)CP(=O)(O)O", "note": "(centres undefined)", "values": [
      {"measurement": "IC50", "setting": "[1]", "value": "> 300", "unit": "µM"}
    ]},
    {"compound": "CCCCCCCCOC(CC(=O)[O-])C[N+](C)(C)C", "note": "(centres undefined)", "values": [
      {"measurement": "IC50", "setting": "[1]", "value": "> 300", "unit": "µM"}
    ]},
    {"compound": "CCCCCCCCCNC(=O)OC(C[N+](C)(C)C)CP(=O)([O-])O", "note": "(centres undefined)", "values": [
      {"measurement": "IC50", "setting": "[1]", "value": "> 300", "unit": "µM"}
    ]},
    {"compound": "CCCCCCCCCNC(=O)OC(CC(=O)[O-])C[P+](C)(C)C", "note": "(centres undefined)", "values": [
      {"measurement": "IC50", "setting": "[1]", "value": "> 300", "unit": "µM"}
    ]},
    {"compound": "CCCCCCCCCNC(=S)NC(CC(=O)[O-])C[N+](C)(C)C", "note": "(centres undefined)", "values": [
      {"measurement": "IC50", "setting": "[1]", "value": 122, "unit": "µM"}
    ]},
    {"compound": "CCCCCCCCCCCNS(=O)(=O)N[C@H](CC(=O)[O-])C[N+](C)(C)C", "values": [
      {"measurement": "IC50", "setting": "[2]", "value": 5.8, "unit": "µM"},
      {"measurement": "IC50", "setting": "[1]", "value": 0.8, "unit": "µM"}
    ]},
    {"compound": "CCCCCCCCCNS(=O)(=O)NC(CC(=O)[O-])C[N+](C)(C)C", "note": "(centres undefined)", "values": [
      {"measurement": "IC50", "setting": "[2]", "value": 3.8, "unit": "µM"},
      {"measurement": "IC50", "setting": "[1]", "value": 2.3, "unit": "µM"}
    ]}
  ]
}
